Tests used:
[1] = molecular target: T1, Tyrosine-protein kinase JAK2 (Homo sapiens, UniProt O60674); experiment: Binding affinity to wild type JAK2 JH2 (unknown origin) expressed in baculovirus infected Sf9 insect cells incubated for 20 hrs by competitive fluorescence polarization assay
Outline: (§1)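 JAK2 JH2 domain Kd from a competitive fluorescence polarization tracer-displacement assay, with readings after 30 min and after 20 h incubation. The negative control was tracer in buffer. The positive control used enough protein to bind all tracer, at the same protein concentration used across the assays.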

[2] = species on record: Homo sapiens; experiment: Selectivity ratio of Kd for wild type JAK2 JH2 (unknown origin) expressed in baculovirus infected Sf9 insect cells incubated for 30 mins to Kd for wild type JAK2 JH2 (unknown origin) expressed in baculovirus infected Sf9 insect cells incubated for 20 hrs
[3] = molecular target: T1, Tyrosine-protein kinase JAK2; experiment: Binding affinity to wild type JAK2 JH2 (unknown origin) expressed in baculovirus infected Sf9 insect cells incubated for 30 mins by competitive fluorescence polarization assay; outline: as §1
[4] = molecular target: T1, Tyrosine-protein kinase JAK2; experiment: Binding affinity to wild type JAK2 JH1 (unknown origin) expressed in baculovirus infected Sf9 insect cells incubated for 30 mins by competitive fluorescence polarization assay
[5] = species on record: Homo sapiens; experiment: Selectivity ratio of Kd for wild type JAK2 JH1 (unknown origin) expressed in baculovirus infected Sf9 insect cells incubated for 30 mins to Kd for wild type JAK2 JH2 (unknown origin) expressed in baculovirus infected Sf9 insect cells incubated for 30 mins
Outline: (§2)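 Selectivity is the ratio of JH1 Kd to JH2 Kd, both from the same competitive fluorescence polarization assay. JH2 Kd was taken at the 30 min or 20 h incubation. Controls were tracer in buffer (negative) and saturating protein at the common protein concentration (positive).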

[6] = species on record: Homo sapiens; experiment: Selectivity ratio of Kd for wild type JAK2 JH1 (unknown origin) expressed in baculovirus infected Sf9 insect cells incubated for 30 mins to Kd for wild type JAK2 JH2 (unknown origin) expressed in baculovirus infected Sf9 insect cells incubated for 20 hrs; outline: as §2

T1 sequence (O60674 whole entry, the tested form may be a part): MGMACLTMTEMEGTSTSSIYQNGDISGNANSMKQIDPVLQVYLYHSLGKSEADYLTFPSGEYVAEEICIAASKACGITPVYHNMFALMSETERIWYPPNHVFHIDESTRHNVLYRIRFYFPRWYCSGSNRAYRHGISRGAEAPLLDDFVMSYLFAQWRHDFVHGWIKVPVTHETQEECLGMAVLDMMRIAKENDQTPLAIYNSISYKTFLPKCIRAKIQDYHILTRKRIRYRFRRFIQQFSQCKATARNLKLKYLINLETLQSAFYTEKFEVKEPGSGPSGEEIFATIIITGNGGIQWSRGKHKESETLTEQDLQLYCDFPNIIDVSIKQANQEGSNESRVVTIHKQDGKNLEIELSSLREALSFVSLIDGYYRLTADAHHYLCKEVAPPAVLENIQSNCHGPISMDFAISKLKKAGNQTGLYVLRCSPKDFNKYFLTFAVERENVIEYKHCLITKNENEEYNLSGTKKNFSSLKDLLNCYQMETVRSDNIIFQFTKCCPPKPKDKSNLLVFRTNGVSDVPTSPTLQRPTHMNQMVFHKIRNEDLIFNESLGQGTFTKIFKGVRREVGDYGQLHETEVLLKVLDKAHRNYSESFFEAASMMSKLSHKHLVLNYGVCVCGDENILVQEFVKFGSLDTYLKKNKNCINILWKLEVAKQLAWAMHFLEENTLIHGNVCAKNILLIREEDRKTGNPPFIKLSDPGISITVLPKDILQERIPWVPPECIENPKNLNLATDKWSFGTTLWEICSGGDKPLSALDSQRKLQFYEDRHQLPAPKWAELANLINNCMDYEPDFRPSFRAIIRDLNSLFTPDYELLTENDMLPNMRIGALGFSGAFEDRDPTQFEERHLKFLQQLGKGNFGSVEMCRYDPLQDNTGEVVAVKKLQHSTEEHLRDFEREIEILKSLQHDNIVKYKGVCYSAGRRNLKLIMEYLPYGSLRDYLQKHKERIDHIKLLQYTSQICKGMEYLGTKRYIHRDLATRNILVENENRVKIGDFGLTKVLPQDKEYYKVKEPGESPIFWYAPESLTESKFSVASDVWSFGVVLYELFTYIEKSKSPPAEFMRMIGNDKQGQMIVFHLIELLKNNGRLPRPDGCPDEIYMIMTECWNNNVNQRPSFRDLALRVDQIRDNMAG

| Structure (SMILES) | Kd [1] [nM] | Selectivity ratio [2] | Kd [3] [nM] | Kd [4] [nM] | Selectivity ratio [5] | Selectivity ratio [6] |
| --- | --- | --- | --- | --- | --- | --- |
| C/C=C/C(=O)NCCc1ccc(F)c(C(=O)n2nc(Nc3ccc(C(=O)NC)cc3)nc2N)c1F | 565 | 1 | 578 |  |  |  |
| C=CC(=O)NCCc1cc(F)c(C(=O)n2nc(Nc3ccc(C(=O)NC)cc3)nc2N)c(F)c1 | 75 | 3.2 | 242 | 830 | 3.4 | 11.1 |
| C=CC(=O)NCCOc1ccc(F)c(C(=O)n2nc(Nc3ccc(C(=O)NC)cc3)nc2N)c1F | 154 | 4 | 617 | 4370 | 7.1 | 28.4 |
| C=CC(=O)NCc1ccc(F)c(C(=O)n2nc(Nc3ccc(C(=O)NC)cc3)nc2N)c1F | 800 | 1.6 | 1250 |  |  |  |
| C=CC(=O)NCCc1ccc(F)c(C(=O)n2nc(Nc3ccc(C(=O)NC)cc3)nc2N)c1F | 110 | 5.1 | 556 | 1280 | 2.3 | 11.6 |
| CNC(=O)c1ccc(Nc2nc(N)n(C(=O)c3c(F)cccc3F)n2)cc1 | 263 | 0.65 | 171 |  |  |  |
